The source made the active and inactive calls. The calls are words filed in the database; no cut-off is given here.
Experiments:
Plasmodium falciparum [1] = test: Antimalarial activity against 4th to 5th gametocyte stage of Plasmodium falciparum 3D7elo1-pfs16-CBG99 assessed as inhibition of gametocyte viability by luciferase reporter gene assay; assay type: functional, organism-based
Procedure, shortened: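 Stage IV–V gametocytes of luciferase-expressing 3D7elo1-pfs16-CBG99 strain (CBG99 under pfs16 promoter); luciferase activity as viability read-out. Viability = 100×(treated−blank)/(untreated−blank), blank = 100 nM epoxomicin-treated sample. Epoxomicin and dihydroartemisinin as positive controls. IC50 from nonlinear regression of dose–response; mean of three experiments in duplicate.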

[2] = Half life in human liver microsomes at 1 uM by LC-MS/MS analysis; assay type: ADME
HepG2 = test: Cytotoxicity against human HepG2 cells after 48 hrs by MTT assay; assay type: cell-based; conditions: HepG2, 48 h
Plasmodium berghei [3] = test: Antimalarial activity against Plasmodium berghei ANKA infected in C57Bl6 mouse assessed as reduction of parasitemia at 160 mg/kg/day, po administered for day 3 to 5 measured on day 6 to 14 by Thompson test; assay type: functional, organism-based
Procedure, shortened: (§1)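 Modified Thompson test: C57Bl6 female mice inoculated intraperitoneally on day 0 with 1×10^6 P. berghei ANKA-infected erythrocytes; compound suspended in 0.5% hydroxyethylcellulose–0.1% Tween 80, given orally once daily on days 3, 4 and 5 post infection. Parasitemia by Giemsa-stained thin tail-blood smears on days 0, 3, 6, 10, 13, 17, 20, 24, 27, 31. Cure = survival without parasitemia to day 31.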

Plasmodium falciparum [4] = test: Antimalarial activity against chloroquine-susceptible Plasmodium falciparum D6 after 48 hrs by [3H]hypoxanthine incorporation assay; assay type: functional, organism-based
Procedure, shortened: (§2)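 P. falciparum D6 (Sierra I/UNC clone), W2 (Indochina I clone), TM91C235 (South-East Asian clone) cultured with compound; growth inhibition by [3H]hypoxanthine incorporation (modified Desjardins/Milhous method). Chloroquine, mefloquine, artemisinin as positive controls. IC50 in nM; technical triplicates, curve fits R2 0.96–1.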

Plasmodium falciparum [5] = test: Antimalarial activity against mutidrug resistant Plasmodium falciparum TM91C235 after 48 hrs by [3H]hypoxanthine incorporation assay; assay type: functional, organism-based; procedure, shortened: as §2
Plasmodium falciparum [6] = test: Antimalarial activity against chloroquine-resistant Plasmodium falciparum W2 after 48 hrs by [3H]hypoxanthine incorporation assay; assay type: functional, organism-based; procedure, shortened: as §2
[7] = Half life in mouse liver microsomes at 1 uM by LC-MS/MS analysis; assay type: ADME
[8] = Selectivity index, ratio of IC50 for human HepG2 cells to IC50 for chloroquine susceptible Plasmodium falciparum D6; assay type: toxicity, cell-based; conditions: read-out: Ratio IC50
Mus musculus [9] = test: Toxicity in Plasmodium berghei ANKA infected C57Bl6 mouse at 160 mg/kg/day, po administered for 3 days measured 2 times a day for 31 days; assay type: organism-based; conditions: in vivo, 744 h
Plasmodium berghei [10] = test: Antimalarial activity against Plasmodium berghei ANKA infected in C57Bl6 mouse at 160 mg/kg/day, po measured on day 3 to 5 by Thompson test; assay type: functional
Plasmodium berghei [11] = test: Antimalarial activity against Plasmodium berghei ANKA infected in C57Bl6 mouse at 80 mg/kg/day, po measured on day 3 to 5 by Thompson test; assay type: functional
Plasmodium berghei [12] = test: Antimalarial activity against Plasmodium berghei ANKA infected in C57Bl6 mouse at 40 mg/kg/day, po on days 3 to 5 by Thompson test; assay type: functional
Plasmodium berghei [13] = test: Antimalarial activity against Plasmodium berghei ANKA infected in po dosed C57Bl6 mouse administered on day 3 to 5 by Thompson test; assay type: functional; procedure, shortened: as §1
Plasmodium berghei [14] = test: Antimalarial activity against sporozoite stage of Plasmodium berghei infected in human Huh7 cells assessed as inhibition of parasite infection at 0.125 uM pre-incubated for 24 hrs followed by parasite infection measured after 48 hrs by bioluminescence assay; assay type: functional; conditions: Huh-7
[15] = Inhibition of beta hematin formation measured as hemin equivalent after 18 hrs; assay type: physicochemical
Procedure, shortened: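 Hemin (16 mM in DMSO) mixed with compound at 0.125–5 mol equiv to hemin, plus water and 8 M acetate buffer pH 5.2, 25% DMSO final. Incubated 18 h at 37 °C. Pellet washed with DMSO, dissolved in 0.1 M NaOH, absorbance read at 405 nm (corrected at 670 nm) against a hemin calibration.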

Plasmodium berghei [16] = test: Antimalarial activity against sporozoite stage of Plasmodium berghei ANKA infected in C57Bl/6J mouse assessed as reduction in liver parasite load at 50 mg/kg/, po administered for 3 days measured after 48 hrs by luciferase reporter gene assay relative to control; assay type: functional; design: scale not given: the % may be the effect or the level left
Procedure, shortened: (§3)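 C57BL/6J mice dosed by oral gavage (DMSO in sunflower oil) on three consecutive days: 24 h before, at, and 24 h after intravenous infection with luciferase-expressing P. berghei sporozoites. Controls got vehicle. Liver parasite load measured by in vivo luminescence 46–48 h after infection, after subcutaneous luciferin, expressed as % of controls. Two independent experiments.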

Plasmodium berghei [17] = test: Antimalarial activity against sporozoite stage of Plasmodium berghei ANKA infected in C57BL/6J mouse assessed as reduction in liver parasite load at 80 mg/kg/, po administered for 3 days measured after 48 hrs by luciferase reporter gene assay relative to control; assay type: functional; design: scale not given: the % may be the effect or the level left; procedure, shortened: as §3
[18] = Octanol-water partition coefficient, logP of the compound; assay type: physicochemical
[19] = Intrinsic clearance in human hepatocytes assessed per 10^6 cells at 1 uM by LC-MS/MS analysis; assay type: ADME, cell-based, Hepatocyte; conditions: read-out: CLH
Procedure, shortened: (§4)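 Cryopreserved human or mouse hepatocytes equilibrated for 30 min at 37 °C, then given 1 μM final compound in duplicate at 37 °C. Samples quenched at set times in ice-cold methanol with internal standards. Parent depletion by LC-MS/MS (MRM) as % of time zero, fitted to first-order decay. t1/2 = 0.693/k, and CLint derived from it. Verapamil and warfarin served as controls.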

[20] = Intrinsic clearance in mouse hepatocytes assessed per 10^6 cells at 1 uM by LC-MS/MS analysis; assay type: ADME, cell-based, Hepatocyte; conditions: read-out: CLH; procedure, shortened: as §4
Hepatocyte [21] = test: Half life in human hepatocytes at 1 uM by LC-MS/MS analysis; assay type: ADME, cell-based; procedure, shortened: as §4
[22] = Half life in mouse hepatocytes at 1 uM by LC-MS/MS analysis; assay type: ADME, cell-based, Hepatocyte; procedure, shortened: as §4
Hepatocyte [23] = test: Drug metabolism in human hepatocytes assessed as monohydroxylated metabolite formation at 1 uM after 60 mins by LC-MS/MS analysis; assay type: ADME, cell-based; conditions: 1 h
Procedure, shortened: (§5)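 Hepatocyte incubation of 1 μM compound at 37 °C, in duplicate. Supernatants analysed by LC-MS/MS, with SRM monitoring of phase I and II metabolites (oxidation, demethylation, dehydrogenation, glucuronidation, oxidation + glucuronidation).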

Hepatocyte [24] = test: Drug metabolism in mouse hepatocytes assessed as monohydroxylated metabolite formation at 1 uM after 60 mins by LC-MS/MS analysis; assay type: ADME, cell-based; conditions: 1 h; procedure, shortened: as §5
Hepatocyte [25] = test: Drug metabolism in human hepatocytes assessed as dihydroxylated metabolite formation at 1 uM after 60 mins by LC-MS/MS analysis; assay type: ADME, cell-based; conditions: 1 h; procedure, shortened: as §5
Hepatocyte [26] = test: Drug metabolism in mouse hepatocytes assessed as dihydroxylated metabolite formation at 1 uM after 60 mins by LC-MS/MS analysis; assay type: ADME, cell-based; conditions: 1 h; procedure, shortened: as §5
Plasmodium berghei [27] = test: Antimalarial activity against Plasmodium berghei ANKA infected in C57Bl6 mouse assessed as reduction of parasitemia at 10 to 20 mg/kg/day, po administered for day 3 to 5 by Thompson test; assay type: functional, organism-based; procedure, shortened: as §1
Plasmodium berghei [28] = test: Antimalarial activity against sporozoite stage of Plasmodium berghei infected in human Huh7 cells assessed as inhibition of parasite infection pre-incubated for 24 hrs followed by parasite infection measured after 48 hrs by bioluminescence assay; assay type: functional, organism-based; conditions: Huh-7
Hepatocyte [29] = test: Metabolic stability in human hepatocytes assessed as compound remaining at 1 uM after 60 mins by LC-MS/MS analysis; assay type: ADME, cell-based; conditions: 2 h, in the assay text read “120 mins” for “60 mins”; procedure, shortened: as §4
Plasmodium berghei [30] = test: Antimalarial activity against sporozoite stage of Plasmodium berghei infected in human Huh7 cells assessed as remaining parasite infection at 2 uM pre-incubated for 24 hrs followed by parasite infection measured after 48 hrs by bioluminescence assay; conditions: Huh-7
Mus musculus [31] = test: Toxicity in Plasmodium berghei ANKA infected C57Bl6 mouse at 80 mg/kg/day, po administered for 3 days measured 2 times a day for 31 days; assay type: organism-based; conditions: in vivo, 744 h
Plasmodium berghei [32] = test: Antimalarial activity against Plasmodium berghei ANKA infected in C57Bl6 mouse assessed as increase in cure rate at 80 mg/kg/day, po administered for day 3 to 5 by Thompson test; assay type: functional, organism-based; procedure, shortened: as §1
Plasmodium berghei [33] = test: Antimalarial activity against Plasmodium berghei ANKA infected in C57Bl6 mouse assessed as increase in survival rate at 80 mg/kg/day, po administered for day 3 to 5 by Thompson test; assay type: functional, organism-based; procedure, shortened: as §1

In the case of `CC[C@H](C)[C@H](NC(=O)[C@H]([C@@H](C)CC)N(C)C(C)=O)C(=O)N[C@H](C(=O)N[C@@H](CC(C)C)C(=O)[C@@]1(C)CO1)[C@@H](C)O` [EPOXOMYCIN], the IC50 (Plasmodium falciparum [1]) is reported as 11.8 nM.

For `CC(CCCNCCC12CC3CC(CC(C3)C1)C2)Nc1ccnc2cc(Cl)ccc12` (stereo not given), the half-life at 1 µM [2] was 1 h, the IC50 (HepG2) was 13300 nM and the Activity (Plasmodium berghei [3]) was “Active”. The IC50 (Plasmodium falciparum [4]) was 7 nM, the IC50 (Plasmodium falciparum [5]) was 14 nM and the IC50 (Plasmodium falciparum [6]) was 26 nM. The half-life at 1 µM [7] was 1 h, the selectivity ratio [8] was 1900 and the Activity (Mus musculus [9]) was “Non-toxic”. It also gave an MST (Plasmodium berghei [10]) of 21.4 days.

In the case of `CC(CCNCC12CC3CC(CC(C3)C1)C2)Nc1c(F)cnc2cc(Cl)ccc12` (stereo not given), the half-life at 1 µM [2] is reported as 0.217 h, the IC50 (HepG2) is reported as 3970 nM and the IC50 (Plasmodium falciparum [4]) is reported as 135 nM. For the same compound, the IC50 (Plasmodium falciparum [5]) was 197 nM, the IC50 (Plasmodium falciparum [6]) was 238 nM and the half-life at 1 µM [7] was 0.35 h. The Activity (Mus musculus [9]) was “Non-toxic”, the MST (Plasmodium berghei [10]) was 26.2 days and the MST (Plasmodium berghei [11]) was greater than 31 days. For the same compound, the MST (Plasmodium berghei [12]) was 18.4 days, the Activity (Plasmodium berghei [13]) was “Dose dependent effect” and the MCD (Plasmodium berghei [13]) was 80 mg/kg/day. For the same compound, the inhibition at 0.125 µM (Plasmodium berghei [14]) was 38%, the IC50 [15] was 0.61 equiv and the Activity (Plasmodium berghei [16]) was 84%. The Activity (Plasmodium berghei [17]) was 92%, the logP [18] was 3.25 and the hepatocyte CLint at 1 µM [19] was 8.9 µL/min/1e6 cells. For the same compound, the hepatocyte CLint at 1 µM [20] was 8.7 µL/min/1e6 cells, the t1/2 (Hepatocyte [21]) was 1.3 h and the half-life at 1 µM [22] was 1.32 h. For the same compound, the Drug metabolism (Hepatocyte [23]) was “metabolite_detected”, the Drug metabolism (Hepatocyte [24]) was “metabolite_detected” and the Drug metabolism (Hepatocyte [25]) was “metabolite_detected”. For the same compound, the Drug metabolism (Hepatocyte [26]) was “metabolite_detected”, the Activity (Plasmodium berghei [27]) was “inactive” and the IC50 (Plasmodium berghei [28]) was 310 nM. The Stability (Hepatocyte [29]) was 32% and the % infection at 2 µM (Plasmodium berghei [30]) was 13%.

With `Fc1ccc2scc(CNCCCNc3ccnc4cc(Cl)ccc34)c2c1` the Activity (Mus musculus [9]) was “Toxic”, the Activity (Mus musculus [31]) was “Non-toxic” and the MST (Plasmodium berghei [11]) was 14 days. The Activity (Plasmodium berghei [32]) was “inactive” and the Activity (Plasmodium berghei [33]) was “inactive”.
